According to ChEMBL document CHEMBL2429851, “New synthesis and tritium labeling of a selective ligand for studying high-affinity γ-hydroxybutyrate (GHB) binding sites” (J Med Chem, 2013):
Active and inactive are the calls of the source. The calls are words filed in the database; no cut-off is given here.

Assays:
MDCK [1] = experiment: Apparent permeability from apical to basolateral side in MDCK cells expressing MDR1; format: ADME, cell-based, Canis lupus familiaris; conditions: dog
[2] = Ratio of drug level in brain to plasma in C57 mouse at 10 mg/kg, po after 30 mins by LC-MS/MS analysis; format: ADME, organism-based; set-up: dose 10 mg/kg, route oral; conditions: read-out: BPR
Outline: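 Mice dosed orally at 10 mg/kg, a single acute dose. Brain and plasma sampled 30 minutes after dosing, and the brain-to-plasma concentration ratio calculated.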

Rattus norvegicus [3] = organism: Rattus norvegicus; experiment: (§1) Displacement of [3H]-3-hydroxycyclopent-1-enecarboxylic acid from GHB binding site in Sprague-Dawley rat cerebral cortex after 1 hr by scintillation counting analysis; format: tissue-based
Outline: (§2)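 Rat cerebrocortical membranes incubated with 10 nM [3H]-ligand and competitor over a concentration range. Conditions follow the earlier [3H]NCS-382 protocol. Non-specific binding defined with 1 mM GHB. IC50 taken from inhibition curves. Each experiment run in triplicate, with three additional repeats.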

[4] = as §1; format: tissue-based; outline: as §2
MDCK [5] = experiment: Apparent permeability from basolateral to apical side in MDCK cells expressing MDR1; format: ADME, cell-based, Canis lupus familiaris; conditions: dog
[6] = Radiochemical stability of the compound in ethanol at 1 mCi/mL by HPLC analysis; format: physicochemical
Outline: (§3)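 [3H]-labelled compound tested for protection against radiolysis in four formulations, including ethanol and aqueous gentisic acid (50 mM), at 1 mCi/mL. Stability followed by HPLC (area%, 245 nm).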

[7] = Radiochemical stability of the compound in aqueous solution of gentisic acid by HPLC analysis; format: physicochemical; conditions: buffer; outline: as §3
Rattus norvegicus [8] = organism: Rattus norvegicus; conditions: Sprague-Dawley, Cerebral cortex, at 1 mM
Rattus norvegicus [9] = organism: Rattus norvegicus; conditions: Sprague-Dawley, Cerebral cortex, at 100 µM
[10] = Displacement of [3H]NCS-382 from GHB binding site in Sprague-Dawley rat brain synaptic membranes after 1 hr by scintillation counting analysis; format: cell membranes, Membrane
[11] = Chemical stability of the compound in Milli-Q water at -30 degC by HPLC analysis; format: physicochemical; conditions: buffer
Outline: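 HPLC purity tracking (area%, 245 nm) of the compound dissolved at 2 mg/mL in MilliQ water (pH 3.5). Stored at −30±2°C and also at room temperature, sampled over time (days to over a year).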

SMILES	permeability (MDCK [1])	Kp at 0.5 h [2]	inhibition (Rattus norvegicus [3])	IC50 [4] [nM]	pIC50 [4]	permeability (MDCK [5])	further results
O=C(O)CCCO [OXYBATE]	impermeable	0.2	Dose-dependent effect	1140	5.94	impermeable	–
[3H]C1(O)C=C(C(=O)O)CC1 (stereo not given)	–	–	–	–	–	–	Stability [6]: Stable; Stability [7]: Stable
NCC(CC(=O)O)c1ccc(Cl)cc1 (stereo not given)	–	–	–	–	–	–	inhibition (Rattus norvegicus [8]): inactive
COc1ccc(-c2ccc(=N)n(CCCC(=O)O)n2)cc1	–	–	–	–	–	–	inhibition (Rattus norvegicus [9]): Active
O=C([O-])C1=CC(O)CC1.[Na+] (stereo not given)	–	–	–	116	6.93	–	–
O=C(O)/C=C1\CCCc2ccccc2C1O (stereo not given)	impermeable	0.38	–	–	–	impermeable	inhibition (Rattus norvegicus [9]): Active
O=C(O)C1=CC(O)CC1 (racemic) [listing 1 of 2 here]	–	–	Dose-dependent effect	–	–	–	–
O=C(O)C1=CC(O)CC1 (racemic) [listing 2 of 2 here]	impermeable	0.37	–	73	7.14	impermeable	Ki [10]: 160 nM; Stability [11]: 16 months
O=C(O)C1=CC(O)CC1 (stereo not given)	–	–	Dose-dependent effect	–	–	–	–
